Data on three compounds can be found in ChEMBL document CHEMBL1157759, “Discovery of GS-9131: Design, synthesis and optimization of amidate prodrugs of the novel nucleoside phosphonate HIV reverse transcriptase (RT) inhibitor GS-9148” (Bioorg Med Chem, 2010).

A word on the EC50: it is the midpoint of the concentration-response curve. As a reminder, the IC50 is the concentration at which inhibition is half-maximal. Low readings indicate inhibition by little substance, high ones a need for much substance. A word on the half-life: it is how long it takes for the measured level to halve. The bioavailability is the share of a dose that reaches the circulation, judged against a reference dose that is usually intravenous. The low end stands for little systemic uptake, the high end for much systemic uptake.

Data set [1] relates to Human immunodeficiency virus 1. The experiment in a line: Antiviral activity against HIV1 3B infected in human MT2 cells assessed as inhibition of virus-induced cytopathic effect after 5 days by XTT assay. Format: functional, organism-based.
Data set [2] is described as follows: Cytotoxicity against human HepG2 cells assessed as inhibition of mitochondrial DNA replication after 14 days. Particulars: read-out: MTC50.
A short description of data set [3]: Cytotoxicity against human MT2 cells after 5 days by XTT assay.
Data set [4] in a line: Drug metabolism in Beagle dog assessed as ratio of GS-9148 level in PBMC to plasma at 3 mg/kg, po up to 20 mins. Type of data set: ADME, organism-based, Canis lupus familiaris. The following applies: in vivo, 2 h, in the assay text read “up to 2 hrs” for “up to 20 mins”. The arrangement: dose 3 mg/kg, route oral. The method, boiled down:
(§1)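 Beagle dogs were given a single oral dose of 3 mg/kg. The prodrug was followed in plasma. The parent diacid and its active diphosphate metabolite were followed inside isolated PBMCs over time after dosing. Plasma half-life and PBMC-to-plasma levels were derived from these time-course profiles.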

Data set [5] concerns PBMC. Briefly: Drug metabolism in Beagle dog PBMC assessed as 5-[(6-Amino-purin-9-yl)-4-fluoro-2,5-dihydro-furan-2-yloxymethyl] phosphonic acid diphosphate level after 5 hrs. Type of data set: ADME, cell-based, Canis lupus familiaris. Put shortly: as §1
The target of data set [6] is Human immunodeficiency virus type 1 reverse transcriptase (Human immunodeficiency virus 1, UniProt Q72547). Briefly: Inhibition of HIV1 reverse transcriptase.
Data set [7] deals with T1, DNA polymerase subunit gamma-1 (Homo sapiens) (UniProt P54098).
T1 sequence (whole entry): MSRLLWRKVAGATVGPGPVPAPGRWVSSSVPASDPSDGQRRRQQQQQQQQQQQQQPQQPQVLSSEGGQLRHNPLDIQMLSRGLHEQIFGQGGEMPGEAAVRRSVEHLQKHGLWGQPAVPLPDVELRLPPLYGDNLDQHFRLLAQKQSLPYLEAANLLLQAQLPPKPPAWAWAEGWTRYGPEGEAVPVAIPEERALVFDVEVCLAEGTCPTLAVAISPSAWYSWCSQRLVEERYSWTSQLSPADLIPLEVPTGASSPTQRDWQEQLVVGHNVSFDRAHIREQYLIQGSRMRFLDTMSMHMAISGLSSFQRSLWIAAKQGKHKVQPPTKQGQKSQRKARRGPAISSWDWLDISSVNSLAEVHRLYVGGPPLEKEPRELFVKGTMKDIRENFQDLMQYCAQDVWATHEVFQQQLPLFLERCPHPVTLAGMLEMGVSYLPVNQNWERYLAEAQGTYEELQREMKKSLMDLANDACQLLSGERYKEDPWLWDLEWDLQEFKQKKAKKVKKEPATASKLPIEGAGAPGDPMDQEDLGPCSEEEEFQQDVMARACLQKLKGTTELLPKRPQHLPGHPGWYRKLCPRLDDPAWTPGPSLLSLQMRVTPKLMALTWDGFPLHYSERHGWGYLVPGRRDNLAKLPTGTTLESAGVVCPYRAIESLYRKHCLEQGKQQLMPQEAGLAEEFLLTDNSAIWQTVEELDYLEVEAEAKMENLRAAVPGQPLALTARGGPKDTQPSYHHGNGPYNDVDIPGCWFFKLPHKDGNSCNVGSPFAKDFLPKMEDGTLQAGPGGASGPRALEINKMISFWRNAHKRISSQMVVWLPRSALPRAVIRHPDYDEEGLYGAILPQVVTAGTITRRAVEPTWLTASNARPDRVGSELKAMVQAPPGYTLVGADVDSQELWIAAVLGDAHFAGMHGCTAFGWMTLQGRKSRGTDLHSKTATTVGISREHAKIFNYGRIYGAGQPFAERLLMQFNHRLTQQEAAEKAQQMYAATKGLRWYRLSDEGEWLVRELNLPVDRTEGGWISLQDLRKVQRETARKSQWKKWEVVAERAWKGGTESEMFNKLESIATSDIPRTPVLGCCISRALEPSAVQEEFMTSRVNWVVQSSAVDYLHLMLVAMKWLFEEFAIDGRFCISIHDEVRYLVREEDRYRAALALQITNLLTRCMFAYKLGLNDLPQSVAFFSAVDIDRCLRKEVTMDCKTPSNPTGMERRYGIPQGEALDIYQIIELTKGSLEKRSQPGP
Briefly: Inhibition of human recombinant DNA polymerase gamma by scintillation counting.

Data set [8] in a line: Selectivity for inhibition of HIV wild type reverse transcriptase over inhibition of human recombinant DNA polymerase gamma.
The nature of data set [9]: Half life in dog hepatocytes at 2 uM by LC/MS/MS analysis. Particulars: t1/2.
Data set [10] has as its system PBMC. The experiment in a line: Metabolic stability in cathepsin A-overexpressing human PBMC assessed as compound degradation per ug of protein at 10 uM after 120 mins by scintillation counting. The following applies: 2 h, 30 µM.
Data set [11] is described as follows: Bioavailability in iv dosed Beagle dog. Particulars: in vivo.
The nature of data set [12]: Half life in dog intestine S9 fraction at 2 uM by LC/MS/MS analysis. The following applies: intestine S9 fraction, t1/2.
Data set [13] is described as follows: Hydrolytic stability assessed as compound degradation per ug of protein at 10 uM after 90 mins by scintillation counting in presence of human recombinant cathepsin A. The following applies: 1.5 h.

Turning to `Nc1ncnc2c1ncn2[C@@H]1O[C@H](OCP(=O)(O)O)C=C1F` [GS-9148], in data set [1] (Human immunodeficiency virus 1, 3B, MT2, 120 h), the half-maximal effective concentration (EC50) came out at 10.6 µM. In addition, the CC50 at 336 h in data set [2] is greater than 300 µM. This compound also came in with a CC50 at 120 h in data set [3] greater than 100 µM. The Ratio in data set [4] was 10.
As for `Nc1ncnc2c1ncn2[C@@H]1O[C@H](OCP(=O)(O)OP(=O)(O)OP(=O)(O)O)C=C1F`, the Activity in the data set with PBMC [5] was greater than 9 µM; in data set [7], 100 µM. Also, in data set [6], the IC50 was found to be 1.9 µM. Moreover, the fold change (FC) in data set [8] was greater than 130.
As for `C[C@H](NP(=O)(CO[C@@H]1C=C(F)[C@H](n2cnc3c(N)ncnc32)O1)Oc1ccccc1)C(=O)OC1CCC1.Cl.Cl` (some centres undefined), the EC50 in [1] (mt2) came to 0.021 µM. Further, the half-life at 2 µM amounted to 52 min in [9] and 3.9 min in data set [12]. Also, the values for the Activity (with PBMC [10]; in [13]) were 19 pmol/min and 23997 pmol/min, respectively. In data set [11], the bioavailability was determined as 18%.
